Published values collected from several papers.
Compare with care: the assays were run in different laboratories.

For `CCCC[C@@H]1NC(=O)[C@H](Cc2ccc(O)cc2)NC(=O)[C@@H]2CCCN2C(=O)[C@H](CC(=O)O)NC(=O)[C@H](C)NC(=O)[C@H](Cc2ccccc2)NC(=O)[C@@H]2CSCCC(=O)N3CN(CN(C3)C(=O)CCSC[C@H](NC(C)=O)C(=O)N[C@@H](CC(C)(C)C)C(=O)N3CCC[C@H]3C(=O)N[C@@H](CCC(=O)O)C(=O)N[C@H](CCCCNC(=O)CCc3cn(CCOCCOCCOCCN(CCOCCOCCOCCC(=O)N[C@H]4CSCCC(=O)N5CN6CN(C5)C(=O)CCSC[C@H](NC(=O)[C@@H](CC(=O)O)NC(=O)[C@H](Cc5cccc7ccccc57)NC(=O)[C@@H]5CCCN5C4=O)C(=O)N[C@@H](CCSC)C(=O)N[C@@H](CCCCNC(=N)N)C(=O)N[C@@H](CC(=O)O)C(=O)N[C@@H](Cc4c[nH]c5ccccc45)C(=O)N[C@@H](CO)C(=O)N[C@@H]([C@@H](C)O)C(=O)N4CCC[C@H]4C(=O)N4C[C@H](O)C[C@H]4C(=O)N[C@@H](Cc4c[nH]c5ccccc45)C(=O)N[C@H](C(N)=O)CSCCC6=O)CCOCCOCCOCCn4cc(CCC(=O)NCCCC[C@H]5NC(=O)[C@H](CCC(=O)O)NC(=O)[C@@H]6CCCN6C(=O)[C@H](CC(C)(C)C)NC(=O)[C@@H](NC(C)=O)CSCCC(=O)N6CN7CN(C6)C(=O)CCSC[C@H](NC(=O)[C@H](Cc6ccc(O)cc6)NC(=O)[C@@H]6CCCN6C5=O)C(=O)N[C@@H](Cc5ccccc5)C(=O)N[C@@H](C)C(=O)N[C@@H](CC(=O)O)C(=O)N5CCC[C@H]5C(=O)N[C@@H](Cc5ccc(O)cc5)C(=O)N[C@@H](CCCC)C(=O)N[C@H](C(N)=O)CSCCC7=O)nn4)nn3)C(=O)N3CCC[C@H]3C(=O)N[C@@H](Cc3ccc(O)cc3)C(=O)N2)C(=O)CCSC[C@@H](C(N)=O)NC1=O`, the clearance was 13 mL/min/kg (rat, plasma; intravenous, 2 mg/kg).
The haemolysis of `CN[C@H](CC(C)C)C(=O)N[C@H]1C(=O)N[C@@H](CC(N)=O)C(=O)N[C@H]2C(=O)N[C@H]3C(=O)N[C@H](C(=O)N[C@H](C(=O)O)c4cc(O)cc(O)c4-c4cc3ccc4O)[C@H](O)c3ccc(c(Cl)c3)Oc3cc2cc(c3O[C@@H]2O[C@H](CO)[C@@H](O)[C@H](O)[C@H]2O[C@H]2C[C@](C)(N)[C@H](O)[C@H](C)O2)Oc2ccc(cc2Cl)[C@H]1O` is reported as ≤ 1% (haemolysis; human; 200 µM, 1 h, pH 7.2).
The clearance of `CCCC[C@@H]1NC(=O)[C@H](Cc2ccc(O)cc2)NC(=O)[C@@H]2CCCN2C(=O)[C@H](CC(=O)O)NC(=O)[C@H](C)NC(=O)[C@H](Cc2ccccc2)NC(=O)[C@@H]2CSCCC(=O)N3CN(CN(C3)C(=O)CCSC[C@@H](C(=O)N[C@@H](CNC(=O)CCOCCOCCOCCOCCOCCn3cc(CCC(=O)N[C@H]4CSCCC(=O)N5CN6CN(C5)C(=O)CCSC[C@H](NC(=O)[C@@H](CC(=O)O)NC(=O)[C@H](Cc5cccc7ccccc57)NC(=O)[C@@H]5CCCN5C4=O)C(=O)N[C@@H](CCSC)C(=O)N[C@@H](CCCCNC(=N)N)C(=O)N[C@@H](CC(=O)O)C(=O)N[C@@H](Cc4c[nH]c5ccccc45)C(=O)N[C@@H](CO)C(=O)N[C@@H]([C@@H](C)O)C(=O)N4CCC[C@H]4C(=O)N4C[C@H](O)C[C@H]4C(=O)N[C@@H](Cc4c[nH]c5ccccc45)C(=O)N[C@H](C(N)=O)CSCCC6=O)nn3)C(N)=O)NC1=O)C(=O)CCSC[C@H](NC(C)=O)C(=O)N[C@@H](CC(C)(C)C)C(=O)N1CCC[C@H]1C(=O)N[C@@H](CCC(=O)O)C(=O)N[C@H](C)C(=O)N1CCC[C@H]1C(=O)N[C@@H](Cc1ccc(O)cc1)C(=O)N2` is reported as 16 mL/min/kg (rat, plasma; intravenous, 2 mg/kg).
The haemolysis of `CC[C@H](C)[C@H](N)C(=O)N[C@@H](CC(N)=O)C(=O)N[C@@H](CC(C)C)C(=O)N[C@@H](CCCCN)C(=O)N[C@@H](C)C(=O)N[C@@H](CC(C)C)C(=O)N[C@@H](C)C(=O)N[C@@H](C)C(=O)N[C@@H](CC(C)C)C(=O)N[C@@H](C)C(=O)N[C@@H](CCCCN)C(=O)N[C@@H](CCCCN)C(=O)N[C@H](C(=O)N[C@@H](CC(C)C)C(N)=O)[C@@H](C)CC` is reported as ≤ 15% (haemolysis; human; 100 µM).
With `NC(=O)c1ncn([C@@H]2O[C@H](CO)[C@@H](O)[C@H]2O)n1` the CC50 was > 250 µM (HeLa; cell growth or viability, MTS).
With `CC(C)(C)NC(=O)N[C@H](C(=O)N1C[C@H]2[C@@H]([C@H]1C(=O)NC(CC1CCC1)C(=O)C(N)=O)C2(C)C)C(C)(C)C` (some centres unmarked) the CC50 was > 100 µM (HCT-8; cell growth or viability, neutral red; 48 h).
For `[2H]C([2H])([2H])n1cc2cc(Nc3nc(=O)n(Cc4ncn(C)n4)c(=O)n3Cc3cc(F)c(F)cc3F)c(Cl)cc2n1`, the clearance was 1.03 mL/min/kg (male Sprague-Dawley rat, plasma; intravenous, 5 mg/kg).
The haemolysis of `COc1cc(Br)c(C=NNc2nc(-c3ccc(F)cc3)cs2)cc1OC` is reported as 3.06% (haemolysis; human; 10 µM, 30 min, pH 7.4).
For `Cc1nc(Nc2ccc(NC(=O)c3ccco3)cc2)cc(-n2cccn2)n1`, the CC50 was > 100 µM (HeLa; cell growth or viability, MTS).
For `CCCCCCCCCCOc1cc2c(O)c(C(=O)OCC)cnc2cc1OCC`, the IC50 was > 100 µM (HeLa; cell growth or viability; 72 h).
`Nc1ncnc2c1ncn2C[C@H](O)CO` has a CC50 of > 250 µM (HeLa; cell growth or viability, MTS).
